From PMC3246390 (Organic & biomolecular chemistry, 2011)
“Also recorded” adds a separate entry of the source. Where two headings read alike, the source gives them in different places.

What was measured:
mice [1] = format: in vivo; settings: 5 µg intraperitoneal; for cytokine secretion (INF-γ and IL-4): IL-4 at 4h and INF-γ at 16h
Method in brief: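 Each mouse received an intraperitoneal injection of 5 µg glycolipid (6"-modified α-GalCer analogues, galacturonic acid and α-d-fucopyranosyl types). Serum IL-4 was measured at 4 h and serum INF-γ at 16 h after injection.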

[2] = target: T1, mouse Vα14Vβ8.2 NKT TCR (glycolipid presented by mouse CD1d) (Mus musculus, UniProt P11609); format: binding; settings: for Kass / Kdiss: Langmuir 1:1 model; for Kdiss: TCR dissociation from mouse CD1d-glycolipid complex
T1 sequence (P11609 19-297): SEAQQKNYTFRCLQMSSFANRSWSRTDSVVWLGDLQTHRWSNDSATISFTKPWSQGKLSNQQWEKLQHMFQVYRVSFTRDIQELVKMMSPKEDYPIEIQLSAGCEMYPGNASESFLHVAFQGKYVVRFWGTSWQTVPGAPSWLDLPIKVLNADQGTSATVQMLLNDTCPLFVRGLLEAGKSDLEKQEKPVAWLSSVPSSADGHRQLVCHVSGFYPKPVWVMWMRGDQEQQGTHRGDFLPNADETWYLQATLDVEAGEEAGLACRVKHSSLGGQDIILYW
T1 sequence (P01887 21-119 partner): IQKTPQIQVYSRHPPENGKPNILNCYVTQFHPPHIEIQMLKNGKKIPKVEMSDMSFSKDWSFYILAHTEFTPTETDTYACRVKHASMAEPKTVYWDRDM
T1 sequence (P01849 1-110 partner): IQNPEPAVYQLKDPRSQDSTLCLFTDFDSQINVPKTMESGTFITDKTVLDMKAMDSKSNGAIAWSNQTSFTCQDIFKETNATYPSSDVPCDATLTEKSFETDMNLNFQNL

[3] = test system: lung and breast cancer in mice; settings: lung and breast cancer (GSL-1’: mice bearing lung cancer, equal doses); cited from earlier work
mice [4] = settings: i.v. administration; cited from earlier work
mice [5] = settings: cited from earlier work
[6] = SPR, TCR binding to mouse CD1d-glycolipid complex
[7] = read-out: KD(Kdiss/Kass), SPR, TCR binding to mouse CD1d-glycolipid complex

Molecule	cytokine secretion (INF-γ and IL-4) (mice [1]; serum)	Kass [2, 6] [M⁻¹ s⁻¹]	Kdiss ([2]; SPR) [s⁻¹]	Kd [2, 7] [nM]	further results
1-O-(6-deoxy-α-D-galactopyranosyl)-2-hexacosylamino-octadecane-1,3,4-triol [compound 12]	weak cytokine secretion; also recorded: low cytokine release	100000 ± 20000	0.00648 ± 0.0018	74.4 ± 25	
CCCCCCCCCCCCCCC(O)C(O)C(CO[C@H]1O[C@H](C(=O)O)[C@H](O)[C@H](O)[C@H]1O)NC(=O)CCCCCc1ccccc1 (stereo partly drawn) [compound 14, 1-O-(α-D-galactopyranosyluronate)-2-(6-phenylhexanoyl)amino-octadecane-1,3,4-triol]	abolishes all activity; also recorded: low cytokine release	110000 ± 6000	0.00811 ± 0.0012	75.3 ± 15.2	
α-C-GalCer [compound 3, reference compound]					Th1/Th2 polarization (mice [1]; INF-γ versus IL-4): no polarization; IL-4 secretion (Th2 response) (mice [1]; serum, measured at 4h): strong Th2 response; INF-γ secretion (mice [1]; serum, measured at 16h): superior INF-γ inducer
1-O-(α-D-galactopyranosyluronate)-2-hexacosylamino-octadecane-1,3,4-triol [compound 13]	minor cytokine secretion	100000 ± 9000		165 ± 38.3	efficacy towards cancer compared to α-GalCer [3]: more effective; secretion of INF-γ compared to α-GalCer (mice [4]): drastically lower secretion of INF-γ
CCCCCCCCCCCCCCCCCCCCCCCCCC(=O)N[C@@H](CO[C@H]1O[C@H](CO)[C@H](O)[C@H](O)[C@H]1O)[C@H](O)[C@H](O)CCCCCCCCCCCCCC [KRN7000 (1), α-galactosylceramide, reference compound]					Kd [2]: 11.2 ± 0.2 nM; kon ([2]; read-out: Kass): 130000 M⁻¹ s⁻¹; koff ([2]; read-out: Kdiss): 0.00145 s⁻¹
1-O-(6-deoxy-α-D-galactopyranosyl)-2-hexacosylamino-octadecane-1,3,4-triol [compound 4]		80000 ± 3000	0.00526 ± 0.00029	64.8 ± 6	IFN-γ induction compared to α-GalCer (mice [5]): superior to α-GalCer
